Compound activity from PubChem BioAssay.
KCNQ1 inh = inhibitors of human KCNQ1 potassium channel; P51787; CHO-K1 KCNQ1, FluxOR thallium flux fluorescence; stronger effect = higher value; B-score at 10 µM; actives 1.3% (n = 310,000); AID 2642;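 active = compounds whose thallium flux B-score, printed positive for inhibition, exceeds three library SD while starting fluorescence stays within three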;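 also: channel opened by potassium depolarization with thallium stimulus after 20 min compound exposure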
KCNQ1 act = potentiates or activates the human KCNQ1 potassium channel | CHO-K1 KCNQ1, thallium flux FluxOR fluorescence; stronger effect = higher value | P51787 | B-score at 10 µM | actives 0.35% (n = 310,000) | AID 2648;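 active = fluorescence ratio B-score, a plate-corrected score, at least three library SD, with initial intensity B-score within 5 SD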
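Schedule – 37 °C overnight plating, 90-min dark dye load, 20-min compound pretreatment · System – stable KCNQ1 CHO-K1 line · Probe or stimulus – thallium- and potassium-containing depolarizing buffer · Measured by – kinetic FluxOR fluorescence, 10 s baseline plus 110 s post-stimulus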
Kir21 block = Kir2.1 (mouse) channel inhibition | HEK293-Kir2.1, FluxOR thallium flux fluorescence; stronger effect = lower value | B-score at 10 µM | actives 0.85% (n = 310,000);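 active = fluorescence ratio B-score at or below minus 3 SD of library scores, with starting-brightness B-score within 2 SD, cut at about -4.2 in these data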;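 also: channel flux triggered by added potassium and thallium sulfate stimulus; B-score of peak minus minimum fluorescence over baseline after thallium stimulus; more negative B-score means stronger Kir2.1 block with less thallium influx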
hERG protect = compounds protecting human hERG from proarrhythmic drug block; AID 1511; actives 0.51% (n = 310,000); CHO-hERG, FluxOR thallium flux, dofetilide IC70 present; activation (rescue from dofetilide block), less the hit threshold, % at 10 µM;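 active = activation above the mean of controls blocked by dofetilide plus 5 SD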;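 also: thallium influx through hERG after potassium depolarization seen as dye fluorescence rise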
KCNK9 block = blocks the human KCNK9 two-pore domain potassium channel. actives 1.2% (n = 310,000). HEK293 KCNK9, FluxOR thallium flux fluorescence; stronger effect = lower value. B-score at 10 µM;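 active = ratio B-score over 3 SD below the library mean, with starting fluorescence within 5 SD of its mean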;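 also: negative B-score means less thallium flux so channel inhibition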
Target sequence (Q9NPC2 whole entry, looked up, the tested form may be a part): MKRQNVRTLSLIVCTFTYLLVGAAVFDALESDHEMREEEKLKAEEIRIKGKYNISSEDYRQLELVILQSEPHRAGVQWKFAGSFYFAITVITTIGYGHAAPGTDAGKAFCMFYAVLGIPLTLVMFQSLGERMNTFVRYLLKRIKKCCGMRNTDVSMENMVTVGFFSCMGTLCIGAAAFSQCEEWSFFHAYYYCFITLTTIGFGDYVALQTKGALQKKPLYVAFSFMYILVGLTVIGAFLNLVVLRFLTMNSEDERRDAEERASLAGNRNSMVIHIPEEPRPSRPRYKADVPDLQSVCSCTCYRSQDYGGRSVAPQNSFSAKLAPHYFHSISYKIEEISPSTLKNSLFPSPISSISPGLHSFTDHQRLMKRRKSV
KCNK3 inh = human KCNK3 channel inhibition, primary screen | O14649 | CHO-KCNK3 thallium flux, FluxOR fluorescence; stronger effect = lower value | B-score at 10 µM | actives 0.84% (n = 340,000) | AID 602410;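 active = B-score under library mean minus 4 SD, starting fluorescence ratio at most library mean plus 5 SD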;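 also: more negative B-score means stronger inhibition of thallium flux through KCNK3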
KCNK9 inh conf = confirmation of human KCNK9 potassium channel inhibitors; shares compounds with KCNK9 block; HEK293 KCNK9 cells, FluxOR thallium flux fluorescence; inhibition, % at 10 µM; actives 43% (n = 4,900); AID 492992;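 active = thallium signal inhibited by more than 5 SD of the compound-free buffer control wells, on both duplicate plates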
Kir2-1 spec = selectivity of KCNK9 modulators against mouse Kir2.1; actives 4% (n = 4,900); Kir2.1 cells, FluxOR thallium flux fluorescence; shares compounds with KCNK9 block; inhibition, % at 10 µM;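 active = thallium signal drop more than 5 SD beyond the mean of the no-compound control wells, seen in both duplicate plates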;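 also: signal is fluorescence rise after thallium addition divided by baseline fluorescence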
HEK293 Tl ctr = second check of KCNK9 modulator effects in non-induced HEK293 cells | inhibition, % at 10 µM | actives 40% (n = 4,900) | FluxOR thallium flux | shares compounds with KCNK9 block | AID 492997;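 active = thallium signal drop beyond 5 SD of the untreated control mean, on both duplicate plates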
Of the large screens only hits and unclear results are named; the others gave an inactive call (follow-up assays come after a bar, where shown). Sampled rows, rich in hits. Any-hit rate of the full collection: about 3.8%.

CN1CCN(C(=O)c2cc(COc3c(F)cccc3F)on2)CC1c1ccccc1 (stereo unspecified)	none | KCNK9 inh conf inactive | Kir2-1 spec inactive | HEK293 Tl ctr inactive
O=C(CCCN1C(=O)/C(=C\c2ccccc2)SC1=S)Nc1cccc(C(=O)O)c1	none
COCc1cc(CN2CCCC(C(=O)c3cccc(C(F)(F)F)c3)C2)ccc1OC (stereo unspecified)	none | KCNK9 inh conf inactive | Kir2-1 spec inactive | HEK293 Tl ctr inactive
CCNCC(=O)N1c2ccccc2CCc2ccc(NC(=O)OCC)cc21	KCNK9 block -11 | KCNK9 inh conf 54% | Kir2-1 spec inactive | HEK293 Tl ctr 34%
CC(=O)n1cc([C@H]2C=C(C(=O)NCc3ccccc3)O[C@@H](OCc3ccc(CO)cc3)C2)c2ccccc21	none | KCNK9 inh conf inactive | Kir2-1 spec inactive | HEK293 Tl ctr inactive
CCOC(=O)c1cc(C)sc1/N=C/C1C(=O)CC(C)(C)CC1=O	none
COC(=O)c1sccc1NC(=O)CSc1ccccc1NS(=O)(=O)c1ccc(Cl)cc1	none
Cc1cc(C(F)(F)F)nc(SCCN2CCOCC2)c1C#N	none
CCn1ncc(CN2CCCC(C(=O)c3cccc(OC(C)C)c3)C2)c1C (stereo unspecified)	none | KCNK9 inh conf inactive | Kir2-1 spec inactive | HEK293 Tl ctr inactive
COc1cccc(-c2nn(C)c3sc(C(=O)NCc4ccc(C)o4)cc23)c1	KCNK9 block -14 | KCNK9 inh conf 48% | Kir2-1 spec inactive | HEK293 Tl ctr 30%
O=C(CSc1nc2nc(-c3cccs3)cc(C(F)(F)F)c2c(=O)[nH]1)Nc1c(F)c(F)c(F)c(F)c1F	KCNQ1 inh 10 | KCNK9 inh conf inactive | Kir2-1 spec inactive | HEK293 Tl ctr inactive
N#Cc1ccc(OCc2nnc3n2CCCCC3)cc1	none
COC(=O)c1ccc(OCC2c3cc(OC)c(OC)cc3CCN2C(=O)c2ccco2)cc1 (stereo unspecified)	none
O=C(NCc1ccco1)c1ccc2c(c1)N(Cc1ccccc1)C(=O)CS2	none | KCNK9 inh conf inactive | Kir2-1 spec inactive | HEK293 Tl ctr inactive
Cn1cc(S(=O)(=O)Nc2ccc(F)cc2F)c(=O)n(C)c1=O	none
CCCCCN=C(N)N/N=C/c1c[nH]c2ccc(OC)cc12	KCNQ1 inh 7, KCNK9 block -11 | KCNK9 inh conf 66% | Kir2-1 spec 64% | HEK293 Tl ctr inactive
Cc1ccc(CSc2nnc(-c3ccc4c(c3)OCO4)o2)cc1	none
CCOc1cc(/C=N/NC(=O)CN2CCCCC2)ccc1OCc1ccc(Cl)cc1	none
Cc1ccc2c(c1)N(CCC(=O)NC1CCCCC1C)C(=O)CO2 (stereo unspecified)	none | KCNK9 inh conf inactive | Kir2-1 spec inactive | HEK293 Tl ctr inactive
CC(C)(C)n1ncc2c(=O)n(CC(=O)Nc3ccc4c(c3)OCCO4)cnc21	none
CCn1cc(CCCC(=O)NCc2ccc(OC)cc2)c2ccccc21	none | KCNK9 inh conf inactive | Kir2-1 spec inactive | HEK293 Tl ctr inactive
CCOC(=O)CSc1nc2ccccc2c(=O)n1Cc1ccco1	none
CC(C(=O)Nc1cc([N+](=O)[O-])ccc1Cl)N1CCN(c2ccc(O)cc2)CC1 (stereo unspecified)	none
O=C(NCCCc1ccccc1)c1cc(COc2ccc(F)cc2Cl)on1	KCNQ1 inh 6 | KCNK9 inh conf inactive | Kir2-1 spec inactive | HEK293 Tl ctr inactive
Cc1c(C(=O)NCCNc2ncc(C(F)(F)F)cc2Cl)cccc1[N+](=O)[O-]	none
